Bioassay records: PubChem, The Scripps Research Institute Molecular Screening Center
Compounds with a hit are over-represented: about 2% of the library has one in this group of screens.
M5 ag = human M5 muscarinic receptor agonists, primary screen, CHO-K1 cells, Fluo-8 calcium fluorescence; CHO-K1 hM5 cells; 0% DMSO wells, 100% maximal acetylcholine response; activation, % at 3 µM; 360,000 compounds, 0.19% hits;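 active = activation above the run's mean over test compounds plus 3 SD, cut at about 23% in these data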;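 also: signal is peak over basal fluorescence ratio across the kinetic read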
Target sequence (P08912 whole entry, looked up): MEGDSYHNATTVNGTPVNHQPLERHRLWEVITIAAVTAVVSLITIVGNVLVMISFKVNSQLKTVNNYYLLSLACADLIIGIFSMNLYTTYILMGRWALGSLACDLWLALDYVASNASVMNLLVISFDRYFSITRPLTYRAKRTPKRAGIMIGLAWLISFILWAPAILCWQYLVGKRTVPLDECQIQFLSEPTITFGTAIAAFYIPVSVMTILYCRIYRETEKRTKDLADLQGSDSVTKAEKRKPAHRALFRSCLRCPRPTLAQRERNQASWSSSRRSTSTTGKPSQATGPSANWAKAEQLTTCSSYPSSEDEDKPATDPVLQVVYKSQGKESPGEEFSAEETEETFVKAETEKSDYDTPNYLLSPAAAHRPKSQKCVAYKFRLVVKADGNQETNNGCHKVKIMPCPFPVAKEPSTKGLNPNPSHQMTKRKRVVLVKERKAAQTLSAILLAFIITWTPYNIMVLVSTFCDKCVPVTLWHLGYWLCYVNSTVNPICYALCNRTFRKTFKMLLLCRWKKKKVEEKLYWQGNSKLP
M1 PAM = human M1 muscarinic receptor positive allosteric modulators, primary screen, CHO-K1 cells, Fluo-8 calcium fluorescence, 1536-well | 360,000 compounds, 0.088% hits | activation, % at 3 µM | CHO-K1 hM1, ACh EC20; 0% = ACh EC20, 100% = maximal ACh | Muscarinic acetylcholine receptor M1 (Homo sapiens), P11229; in the data active = activation above about 19%, passing the limit was not always enough
CHRM5 antagonist = human M5 muscarinic receptor antagonists, primary screen, CHO cells, Fluo-8 calcium fluorescence; CHO-hM5 cells, ACh EC80; Muscarinic acetylcholine receptor M5 (Homo sapiens), P08912; 360,000 compounds, 0.59% hits; inhibition, % at 3 µM;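 active = inhibition above a per-plate cutoff, the mean of that plate's test compounds plus 3 SD, cut at about 27% in these data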;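 also: 0% = acetylcholine EC80 with DMSO and 100% = DMSO without agonist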
M5 PAM = human M5 muscarinic receptor positive allosteric modulators, primary screen, CHO-K1 cells, Fluo-8 calcium fluorescence. CHO-K1 hM5, ACh EC20 PAM; 0% = ACh EC20, 100% = ACh EC100. Muscarinic acetylcholine receptor M5 (Homo sapiens), P08912. 360,000 compounds, 0.3% hits. activation, % at 3 µM;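 active = activation above the run cutoff, the mean activation of all test compounds plus 3 SD, cut at about 18% in these data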
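System – CHO-K1 hM5 cells · Compound – 3 µM, single dose · Incubation – compound preincubation 140 s before EC20 acetylcholine addition · Technique – Fluo-8 calcium fluorescence · Measure – Max/basal fluorescence ratio as % of EC20–EC100 ACh window · Benchmarks – low control EC20 acetylcholine (0%), high control EC100 acetylcholine (100%) · Replication – singlicate, one well per test compound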
CHRM1 antagonist = human M1 muscarinic receptor antagonists, primary screen, CHO-K1 cells, Fluo-8 calcium fluorescence, 1536-well; Muscarinic acetylcholine receptor M1 (Homo sapiens), P11229; CHO-K1 hM1, ACh EC80 antagonist; inhibition, % at 3 µM; 360,000 compounds, 1.3% hits; AID 588852, 2011;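 active = percent inhibition above its own plate's cutoff, namely the mean of that plate's compound wells plus 3 SD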;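 also: peak over basal fluorescence ratio during 140 s after agonist addition; 0% = ACh EC80 plus DMSO and 100% = DMSO alone without agonist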
M1 ag = human M1 muscarinic receptor agonists, primary screen, Fluo-8 calcium fluorescence, CHO-K1 cells, HTS; activation, % at 3 µM; 360,000 compounds, 0.33% hits; Muscarinic acetylcholine receptor M1 (Homo sapiens), P11229; CHO-K1 hM1, agonist mode; 0% DMSO, 100% acetylcholine EC100;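 active = activation above the run's mean compound activation plus 3 SD, cut at about 16% in these data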;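 also: peak over basal fluorescence ratio within a 140 s kinetic read after compound addition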
* marks the source's active call; other numbers are inactive results; nt = not tested or not shown.

SMILES	M5 ag	M1 PAM	CHRM5 antagonist	M5 PAM	CHRM1 antagonist	M1 ag
Cc1ccc(OCCNC(=O)c2cccc(S(=O)(=O)N3CCN(C)CC3)c2)cc1	0	16	-9	5	-21	-1
CC(C)C(Cl)=NOC(=O)Nc1ccc(S(N)(=O)=O)cc1	1	3	4	2	-12	-2
Cc1ccc2c(c1)C(=O)N1[C@H]3c4cc(C)ccc4OC[C@@H]3[C@H](c3ccccc3)[C@]1(C)C(=O)N2	-4	-25	10	-18	48*	-5
C[C@H]1CN([C@@H](C)CO)C(=O)CCCn2nncc2CO[C@@H]1CN(C)S(=O)(=O)c1cccc(F)c1	-4	2	-11	7	-14	-3
Cc1cc(C)cc(N(CCC#N)C(=O)COC(=O)C2CCN(c3ccc(C(F)(F)F)cn3)CC2)c1	-8	-16	19	-34	30*	-7
COc1ccccc1C(CNC(=O)c1ccc(NS(=O)(=O)c2ccc(F)c(C)c2)cc1)N1CCCC1 (centres undefined)	-9	-13	8	-19	22	-6
Cc1ccc2c(c1C)NC(C(=O)O)C1CC=CC21 (centres undefined)	4	10	-17	12	-10	-1
CCCN(C)C1CN(Cc2cn(Cc3ccc(C)cc3)nn2)S(=O)(=O)C1 (centres undefined)	0	nt	2	1	nt	nt
CC(C)(C)C(C(=O)NCc1ccccc1)N1CCN(CCN2CCOCC2)CC1 (centres undefined)	0	nt	4	0	nt	nt
CCC1CCCCN1Cc1ccc(CNC(=O)CCc2nnc3ccc(N4CCCCC4)nn23)o1 (centres undefined)	-11	-17	1	2	43*	-6
COC(=O)N(C)C[C@@H]1OCc2cnnn2CCCC(=O)N([C@H](C)CO)C[C@H]1C	1	11	-8	1	-16	0
COc1ccc([C@H]2CC(=O)C[C@@H](CCn3cc(-c4ccc(F)cc4)nn3)O2)cc1	3	nt	1	2	nt	nt
COc1ccc(-c2nc(C#N)c(N3CCN(c4ccccc4)CC3)o2)cc1	1	-15	3	-3	29*	-1
CCN1CCN(CCn2c(=S)[nH]c3ccccc3c2=O)CC1	-12	-25	73*	-25	86*	-6
O=C(Nc1ccc(Oc2ccccc2)cc1)C1CCN(c2c3c(nc4ncnn24)CCC3)CC1	-14	-16	6	-12	36*	1
Fc1cc(Cl)ccc1Nc1nc(NCc2ccccc2)nc2ccsc12	1	-4	-1	-3	-1	-2
Cc1[nH]c2ccccc2c1/C=N/NC(=O)c1cc(-c2ccncc2)nc2ccccc12	1	11	24	31*	11	-1
OC(CCN1CCCCC1)(c1ccccc1)c1ccccc1	-1	-27	99*	-18	99*	-7
c1ccc(C2[C@H]3CN(Cc4cccnc4)[C@H](c4ccccc4)C34CC2(c2cccnc2)C4)cc1 (some centres undefined)	-8	-31	7	-20	40*	-11
CCCCNC(=O)C(NC(=O)Cc1cc(OC)cc(OC)c1)C(=O)c1ccccc1 (centres undefined)	-1	nt	-1	2	nt	nt
COc1ccc(C2C(C#N)=C(N)Oc3cc(O)ccc32)cc1C (centres undefined)	24*	13	7	-6	-12	15
COc1ccc(-n2nc([N+](=O)[O-])c(=NC3CCN(Cc4ccccc4)CC3)n2O)cc1	-9	-23	1	-3	25*	-10
O=C1CCCC2=C1C(c1cccc(O)c1)C1=C(N2)c2ccccc2C1=O (centres undefined)	5	8	-10	18*	0	-3
CSc1ccccc1OCc1cc(C(=O)N2CCC(Oc3cccnc3)CC2)no1	0	-19	4	-16	39*	-1
CC(C1SC(=S)NC1=O)C1SC(=S)NC1=O (centres undefined)	2	2	5	-3	-3	-2
